Laboratory results as given in ChEMBL document CHEMBL3271988, “Nitrogen analogues of 1,4-benzoquinones. Activities against the ascitic sarcoma 180 of mice” (J Med Chem, 1978).
Activity calls are given as the source filed them. The calls are words filed in the database; no cut-off is given here.

Legend:
[1] = test system: Sarcoma-180; experiment: Antitumor activity against mouse Sarcoma 180 cells allografted in Swiss mouse assessed as survival time at 15 mg/kg, ip three doses were given at 24 hrs interval starting 24 hrs after allograft injection relative to control; format: functional; conditions: route intraperitoneal
How it was run: (§1)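 Swiss mice inoculated ip with 10^6 ascitic sarcoma 180 cells. Compound given ip daily ×3 at 24-h intervals, starting 24 h after inoculation. Controls received isotonic saline on the same schedule; 6 mice per group. Mice alive at 60 days counted as 60 days in mean survival (±SD).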

[2] = test system: Sarcoma-180; experiment: Antitumor activity against mouse Sarcoma 180 cells allografted in Swiss mouse at 15 mg/kg, ip three doses were given at 24 hrs interval starting 24 hrs after allograft injection relative to control; format: functional; conditions: route intraperitoneal
How it was run: (§2)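 Swiss mice received 10^6 ascitic sarcoma 180 cells ip, then three ip doses 24 h apart starting at 24 h. Controls got isotonic salt solution on the same schedule. T/C% is mean survival time of treated over controls (6 mice per group).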

[3] = Acute toxicity in single ip dosed Swiss mouse assessed as death up to 5 days; format: organism-based; conditions: in vivo
How it was run: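 Male Swiss mice given one ip dose. LD50 taken as the single dose killing 50% of animals within 5 days.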

[4] = test system: Sarcoma-180; experiment: Antitumor activity against mouse Sarcoma 180 cells allografted in Swiss mouse assessed as survival at 15 mg/kg, ip three doses were given at 24 hrs interval starting 24 hrs after allograft injection measured after 5 days; format: functional, organism-based; set-up: dose 15 mg/kg
How it was run: (§3)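 Swiss mice were injected ip with 10^6 ascitic sarcoma 180 cells. Three daily ip doses followed, the first 24 h after cell injection. The read-out was the number of mice surviving at 5 days, out of 6 treated.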

[5] = test system: Sarcoma-180; experiment: Antitumor activity against mouse Sarcoma 180 cells allografted in Swiss mouse assessed as weight gain at 15 mg/kg, ip three doses were given at 24 hrs interval starting 24 hrs after allograft injection measured after 3 days relative to control; format: functional; conditions: route intraperitoneal
How it was run: (§4)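 Ascitic sarcoma 180 model in Swiss mice: 10^6 cells ip, then three ip doses at 24-h intervals beginning 24 h later. Mice were weighed 1 day after cell injection and again 3 days later (24 h after the third dose). Percent weight gain of treated mice was compared with saline-treated controls on the same schedule.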

[6] = test system: Sarcoma-180; experiment: Antitumor activity against mouse Sarcoma 180 cells allografted in Swiss mouse assessed as cure at 15 mg/kg, ip three doses were given at 24 hrs interval starting 24 hrs after allograft injection measured after 60 days; format: functional, organism-based; set-up: dose 15 mg/kg
How it was run: (§5)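 Swiss mice given 10^6 ascitic sarcoma 180 cells ip. Starting 24 h later, three ip doses were given 24 h apart. Controls got isotonic salt solution on the same schedule. A cure was a mouse alive with no evidence of cancer cells 60 days after cell injection, reported per 6 mice.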

[7] = Redox potential of the compound in alcohol-water solution; conditions: buffer
[8] = test system: Sarcoma-180; experiment: Antitumor activity against mouse Sarcoma 180 cells allografted in Swiss mouse assessed as survival time at 70 mg/kg, ip three doses were given at 24 hrs interval starting 24 hrs after allograft injection relative to control; format: functional; conditions: route intraperitoneal; how it was run: as §1
[9] = test system: Sarcoma-180; experiment: Antitumor activity against mouse Sarcoma 180 cells allografted in Swiss mouse at 70 mg/kg, ip three doses were given at 24 hrs interval starting 24 hrs after allograft injection relative to control; format: functional; conditions: route intraperitoneal
How it was run: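 Swiss mice given 10^6 ascitic sarcoma 180 cells ip; three ip doses at 24-h intervals starting 24 h later; controls received isotonic salt solution on the same schedule. […] Cures = alive without cancer cells at 60 days.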

[10] = Half life of the compound in water at pH 7 at 25 degC by spectrophotometry; format: physicochemical
How it was run: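 Compound dissolved in absolute ethanol, then diluted into 0.01 M Tris buffer brought to pH 7 with HCl, 25 °C. Absorbance at λmax followed over hours or days; log absorbance vs time fitted by least squares, rate constant and half-time taken from the slope.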

[11] = test system: Sarcoma-180; experiment: Antitumor activity against mouse Sarcoma 180 cells allografted in Swiss mouse assessed as survival at 70 mg/kg, ip three doses were given at 24 hrs interval starting 24 hrs after allograft injection measured after 5 days; format: functional, organism-based; set-up: dose 70 mg/kg; how it was run: as §3
[12] = test system: Sarcoma-180; experiment: Antitumor activity against mouse Sarcoma 180 cells allografted in Swiss mouse assessed as weight gain at 70 mg/kg, ip three doses were given at 24 hrs interval starting 24 hrs after allograft injection measured after 3 days relative to control; format: functional; conditions: route intraperitoneal; how it was run: as §4
[13] = test system: Sarcoma-180; experiment: Antitumor activity against mouse Sarcoma 180 cells allografted in Swiss mouse assessed as cure at 70 mg/kg, ip three doses were given at 24 hrs interval starting 24 hrs after allograft injection measured after 60 days; format: functional, organism-based; set-up: dose 70 mg/kg; how it was run: as §5
[14] = test system: Sarcoma-180; experiment: Antitumor activity against mouse Sarcoma 180 cells allografted in Swiss mouse at 30 mg/kg, ip three doses were given at 24 hrs interval starting 24 hrs after allograft injection relative to control; format: functional; conditions: route intraperitoneal; how it was run: as §2
[15] = test system: Sarcoma-180; experiment: Antitumor activity against mouse Sarcoma 180 cells allografted in Swiss mouse assessed as weight gain at 30 mg/kg, ip three doses were given at 24 hrs interval starting 24 hrs after allograft injection measured after 3 days relative to control; format: functional; conditions: route intraperitoneal; how it was run: as §4
[16] = test system: Sarcoma-180; experiment: Antitumor activity against mouse Sarcoma 180 cells allografted in Swiss mouse assessed as survival at 30 mg/kg, ip three doses were given at 24 hrs interval starting 24 hrs after allograft injection measured after 5 days; format: functional, organism-based; set-up: dose 30 mg/kg; how it was run: as §3
[17] = test system: Sarcoma-180; experiment: Antitumor activity against mouse Sarcoma 180 cells allografted in Swiss mouse assessed as cure at 30 mg/kg, ip three doses were given at 24 hrs interval starting 24 hrs after allograft injection measured after 60 days; format: functional, organism-based; set-up: dose 30 mg/kg; how it was run: as §5
[18] = test system: Sarcoma-180; experiment: Antitumor activity against mouse Sarcoma 180 cells allografted in Swiss mouse assessed as survival time at 30 mg/kg, ip three doses were given at 24 hrs interval starting 24 hrs after allograft injection relative to control; format: functional; conditions: route intraperitoneal; how it was run: as §1
[19] = test system: Sarcoma-180; experiment: Antitumor activity against mouse Sarcoma 180 cells allografted in Swiss mouse assessed as survival time at 60 mg/kg, ip three doses were given at 24 hrs interval starting 24 hrs after allograft injection relative to control; format: functional; conditions: route intraperitoneal; how it was run: as §1
[20] = test system: Sarcoma-180; experiment: Antitumor activity against mouse Sarcoma 180 cells allografted in Swiss mouse at 60 mg/kg, ip three doses were given at 24 hrs interval starting 24 hrs after allograft injection relative to control; format: functional; conditions: route intraperitoneal; how it was run: as §2
[21] = test system: Sarcoma-180; experiment: Antitumor activity against mouse Sarcoma 180 cells allografted in Swiss mouse assessed as survival at 60 mg/kg, ip three doses were given at 24 hrs interval starting 24 hrs after allograft injection measured after 5 days; format: functional, organism-based; set-up: dose 60 mg/kg; how it was run: as §3
[22] = test system: Sarcoma-180; experiment: Antitumor activity against mouse Sarcoma 180 cells allografted in Swiss mouse assessed as weight gain at 60 mg/kg, ip three doses were given at 24 hrs interval starting 24 hrs after allograft injection measured after 3 days relative to control; format: functional; conditions: route intraperitoneal; how it was run: as §4
[23] = test system: Sarcoma-180; experiment: Antitumor activity against mouse Sarcoma 180 cells allografted in Swiss mouse assessed as cure at 60 mg/kg, ip three doses were given at 24 hrs interval starting 24 hrs after allograft injection measured after 60 days; format: functional, organism-based; set-up: dose 60 mg/kg; how it was run: as §5

O=C1C=CC(=NBr)C=C1
Survival [1]: 15.5 days
T/C [2]: 145%
LD50 at 120 h [3]: 40 mg/kg
Activity [4]: Active
Activity [5]: -3.8%
Activity [6]: inactive
Redox potential [7]: 0.518 V

O=C1C=C/C(=N/O)C=C1Cl
Survival [8]: 12.2 days
T/C [9]: 130%
half-life [10]: 13.1 days
LD50 at 120 h [3]: 240 mg/kg
Activity [11]: Active
Activity [12]: 13.4%
Activity [13]: inactive
Redox potential [7]: 0.516 V

CN(C)c1ccc(N=C2C=CC(=O)C=C2)cc1
T/C [14]: 132%
Activity [15]: -0.9%
half-life [10]: 29.2 days
LD50 at 120 h [3]: 80 mg/kg
Activity [16]: Active
Activity [17]: inactive
Survival [18]: 19.2 days
Redox potential [7]: 0.628 V

COC1=C/C(=N\O)C=CC1=O
Survival [19]: 18.5 days
T/C [20]: 173%
half-life [10]: 12.4 days
LD50 at 120 h [3]: 120 mg/kg
Activity [21]: Active
Activity [22]: 1.9%
Activity [23]: inactive
Redox potential [7]: 0.521 V
